Results as given in PMC3583367 (ACS medicinal chemistry letters, 2013).

Experiments:
[1] = system: STAT3 promoter activity; test: STAT3 dual luciferase reporter assay; assay type: cell-based, human; settings: 24 h pre-treatment
Outline: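 MDA-MB-231 cells were transiently transfected with the pSTAT3-Luc reporter vector and pretreated with test compound at different concentrations for 24 h. STAT3 promoter activity was then read by luciferase.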

[2] = system: MDA-MB-231 breast cancer cells; test: Annexin V-based flow cytometry apoptosis measurement; assay type: cell-based, human; settings: MDA-MB-231, dose-dependent
[3] = system: MDA-MB-231 breast cancer cells; test: Cellular morphological changes under light microscopy; assay type: cell-based, human; settings: MDA-MB-231, 48 h, 1 μM, 5 μM and 10 μM
[4] = system: STAT3; test: Western blot of total and phosphorylated STAT3 in MDA-MB-231 cells; assay type: cell-based, human; settings: MDA-MB-231, 24 h
Outline: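 MDA-MB-231 cells were treated with different doses of test compound for 24 h, then probed by Western blot for total STAT3 and Tyr-705 phospho-STAT3. Bands were quantified by densitometry over three independent experiments, with significance at p < 0.05 and p < 0.01.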

[5] = system: human breast and pancreatic cancer cell lines; test: MTS proliferation assays, statements over the cell line panel; assay type: cell-based; settings: for antiproliferative activity (in words): MCF-7, MDA-MB-231, AsPC1, Panc-1, MTS assays
[6] = system: MDA-MB-231 xenograft tumors; test: MDA-MB-231 xenograft tumor growth model; assay type: in vivo, mice
[7] = Signs of toxicity in mice; assay type: in vivo; settings: 75 mg/kg
[8] = system: cyclin D1; test: Western blot of cyclin D1 in MDA-MB-231 cells; assay type: cell-based, human; settings: MDA-MB-231, Western blot
Outline: (§1)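 Protein expression in MDA-MB-231 cells was analysed by Western blot after treatment with test compound. Band intensities were quantified by densitometry over three independent experiments, with significance marked at p < 0.05 and p < 0.01.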

[9] = system: caspase-3; test: Western blot of cleaved caspase-3 in MDA-MB-231 cells; assay type: cell-based, human; settings: MDA-MB-231, Western blot
Outline: as §1

**Q.** Which “STAT3 promoter activity (in words)” value ([1]; 20 μM, MDA-MB-231) does the source give for `O=C(Nc1ccc([N+](=O)[O-])cc1Cl)c1cc(Cl)ccc1O` [Compound 1, niclosamide, reference compound] here?
**A.** suppressed

**Q.** What about the “apoptosis (annexin V, flow cytometry)” value [2] of the same compound?
**A.** activated apoptosis

**Q.** What about the “cell proliferation and apoptosis with cellular morphological changes” value [3] of the same compound?
**A.** significantly inhibited cell proliferation and induced apoptosis

**Q.** What about the “phosphorylated STAT3 (p-STAT3) at Tyr-705” value [4] of the same compound?
**A.** suppressed

**Q.** And the “total STAT3 level” value [4]?
**A.** reduced

**Q.** Which “antiproliferative activity (in words)” value [5] does the source give for `O=C(Nc1ccc([N+](=O)[O-])cc1Cl)c1cc(Cl)ccc1OCCF` [Compound 3] here?
**A.** no significant effects

**Q.** For `CN1CCC(Oc2ccc(Cl)cc2C(=O)Nc2ccc([N+](=O)[O-])cc2Cl)CC1` [Compound 4], which “fold loss of antiproliferative activity in comparison with analogue 10” value ([5]; vs analogue 10) is on record?
**A.** 10 fold

**Q.** For `O=C(Nc1ccc([N+](=O)[O-])cc1Cl)c1cc(Cl)ccc1OC1CCNCC1` [Compound 10], which “cell proliferation and apoptosis with cellular morphological changes” value [3] is on record?
**A.** significantly inhibited cell proliferation and induced apoptosis

**Q.** With `NCCOc1ccc(Cl)cc1C(=O)Nc1ccc([N+](=O)[O-])cc1Cl` [Compound 11] as the compound, how does the “inhibition of xenograft tumor growth, i.p.” value ([6]; 7.5 mg/kg i.p., compared with 12.5 mg/kg niclosamide) read?
**A.** better effect in inhibiting tumor growth

**Q.** And the “growth of xenograft tumors, oral administration” value ([6]; 25 mg/kg p.o., more efficacious than niclosamide at 75 mg/kg)?
**A.** significantly reduced

**Q.** What about the “xenograft tumor growth in vivo (both i.p. & p.o.)” value ([6]; nude mice bearing MDA-MB-231 xenografts) of the same compound?
**A.** significantly suppressed

**Q.** And the “decrease of STAT3 promoter activity” value ([1]; 10 μM, MDA-MB-231, compared with control)?
**A.** approximately 32%

**Q.** And the “apoptosis (annexin V, flow cytometry)” value [2]?
**A.** activated apoptosis

**Q.** And the signs of toxicity [7]?
**A.** did not show significant signs of toxicity

**Q.** And the “cell proliferation and apoptosis with cellular morphological changes” value [3]?
**A.** significantly inhibited cell proliferation and induced apoptosis

**Q.** What about the “phosphorylated STAT3 (p-STAT3) at Tyr-705” value [4] of the same compound?
**A.** suppressed

**Q.** What about the “total STAT3 level” value [4] of the same compound?
**A.** reduced

**Q.** What about the “cyclin D1” value [8] of the same compound?
**A.** downregulated

**Q.** And the “cleaved caspase-3” value [9]?
**A.** induced

**Q.** Which “antiproliferative activity (in words)” value [5] does the source give for `CS(=O)(=O)Nc1ccc(NC(=O)c2cc(Cl)ccc2OC2CCNCC2)c(Cl)c1` [Compound 19] here?
**A.** significant loss of the antiproliferative activity

**Q.** With `CC(=O)Nc1ccc(NC(=O)c2cc(Cl)ccc2OC2CCNCC2)c(Cl)c1` [Compound 20] as the compound, how does the “antiproliferative activity (in words)” value [5] read?
**A.** significant loss of the antiproliferative activity
